Screens (PubChem BioAssay)
TMEM16A act: activates or potentiates the mouse TMEM16A chloride channel; Q8BHY3; HEK293 TMEM16A/YFP-H148Q/I152L, iodide quench fluorescence; hits give low values; B-score at 10 µM; 340,000 tested, 0.3% active; AID 623877;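 active = fluorescence-ratio B-score plate-corrected deviation score at least 3 library SD below zero, with starting fluorescence score within 5 deviations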;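 also: channel opened by trigger with iodide after compound preincubation; score built on the fluorescence ratio of max minus min over baseline; more negative score means more quench and so TMEM16A activation or potentiation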
FID counter: displaces DNA intercalator in HCV helicase counter-screen | DNA fluorescent intercalator displacement, fluorescence | inhibition, % at 7.9 µM | 290,000 tested, 0.17% active; in the data active = inhibition above about 37%;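 also: 0% = vehicle and 100% = reference compound; higher means more ethidium bromide displaced from hairpin DNA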
SR-BI DiI inh: inhibitors of mouse SR-BI mediated HDL lipid uptake | ldlA[mSR-BI] CHO cells, DiI-HDL uptake fluorescence, 3 h | Q61009 | 320,000 tested, 0.96% active | inhibition, % at 12.5 µM;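 active = mean replicate inhibition of at least 70% and a set share of replicates each scoring 70 or more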;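 also: 0% = median of neutral control wells and 100% = median of positive control wells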
Target sequence (Q61009 whole entry, looked up): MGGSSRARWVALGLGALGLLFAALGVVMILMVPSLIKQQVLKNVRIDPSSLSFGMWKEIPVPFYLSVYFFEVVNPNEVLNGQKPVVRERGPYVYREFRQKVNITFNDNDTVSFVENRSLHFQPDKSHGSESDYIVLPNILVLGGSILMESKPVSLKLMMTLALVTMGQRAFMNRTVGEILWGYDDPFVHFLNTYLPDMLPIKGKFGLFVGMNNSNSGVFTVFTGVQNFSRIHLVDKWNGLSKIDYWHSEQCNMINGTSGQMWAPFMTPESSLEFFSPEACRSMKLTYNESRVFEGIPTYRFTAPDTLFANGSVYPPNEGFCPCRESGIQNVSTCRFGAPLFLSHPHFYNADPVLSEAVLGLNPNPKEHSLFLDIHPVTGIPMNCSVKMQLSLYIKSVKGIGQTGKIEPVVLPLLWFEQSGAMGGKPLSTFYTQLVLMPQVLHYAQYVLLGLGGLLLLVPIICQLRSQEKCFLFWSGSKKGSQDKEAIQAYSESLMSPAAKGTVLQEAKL
SR-BI DiI-HDL act: activators of SR-BI mediated HDL lipid uptake | 320,000 tested, 0.096% active | activation, % at 12.5 µM | CHO ldlA[mSR-BI] cells, DiI-HDL uptake fluorescence, 3 h; 100 = double the neutral-control signal;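 active = mean replicate activation of at least 60% and every replicate at or above 60%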;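 also: 0% = median plate neutral-control signal and 100% = twice that signal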
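system = CHO ldlA[mSR-BI] cells, LDL receptor-null, SR-BI overexpressing | medium = Ham's F12 with 0.5% BSA, HEPES 25 mM, pH 7.4 | probe or stimulus = DiI-HDL 10 µg/mL | compound dosing = single-point compound dose | incubation = compound exposure 3 h, 37 °C | technique = DiI fluorescence, bottom read | read-out = cell-associated DiI fluorescence as measure of HDL uptake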
TMEM16A inh: blocks the mouse calcium-activated chloride channel TMEM16A; normalized B-score (activity score, 25-100; higher = stronger inhibition) at 10 µM; AID 588511; HEK293 TMEM16A/YFP iodide influx fluorescence, ionomycin; 310,000 tested, 1.2% active; Q8BHY3;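 active = ratio plate-corrected score three or more library SD toward inhibition, starting fluorescence score within five deviations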;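 also: score derived from kinetic fluorescence span divided by baseline fluorescence per well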
Kir21 inh: blocks the mouse Kir2.1 inward-rectifier potassium channel; P35561; HEK293-Kir2.1, FluxOR thallium flux fluorescence; hits give low values; B-score at 10 µM; 310,000 tested, 0.85% active; AID 1672;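 active = fluorescence ratio B-score at or below minus 3 SD of library scores, with starting-brightness B-score within 2 SD, cut at about -4.2 in these data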;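 also: channel flux triggered by added potassium and thallium sulfate stimulus; B-score of peak minus minimum fluorescence over baseline after thallium stimulus; more negative B-score means stronger Kir2.1 block with less thallium influx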
Active calls of the source: *; i = inactive; . = not tested or not shown. A selection: hits, their analogues and other compounds. The true share with any hit is near 3%.

SMILES | TMEM16A act | FID counter | SR-BI DiI inh | SR-BI DiI-HDL act | TMEM16A inh | Kir21 inh
O=C(/C=C/c1cccc(F)c1)NC1CCN(Cc2ccccc2)CC1 | i | 3 | . | . | i | -4.7*
CC/C(=N\NC(=O)c1ccc(CN(C)S(=O)(=O)c2ccc(C)cc2)cc1)c1ccc(OC(F)F)cc1 | i | -9 | 80* | -80 | i | -0.43
COc1ccccc1NC(=O)COC(=O)c1[nH]c(=O)[nH]c(=O)c1N | i | . | -9 | 9 | . | .
O=C(N/N=C/c1ccc(-c2ccc(S(=O)(=O)Nc3ncccn3)cc2)o1)c1cc2ccccc2cc1O | i | -25 | 11 | -11 | 100* | 0.39
COC(=O)c1cc(NC(=O)c2cc(-c3ccc(OC)cc3)oc2C(F)(F)F)ccc1N1CCOCC1 | i | -18 | 86* | -86 | i | -0.94
CCOc1cc(/C=C2\COc3ccccc3C2=O)cc(Br)c1OCC(=O)N(C)C | i | -51 | 63 | -63 | i | -5*
O=C1OCCN1N1CCOC1=O | i | . | -16 | 16 | . | .
CN(C)CCCNC(=O)/C=C/c1ccc2c(c1)OCO2 | i | 2 | -70 | 70* | i | -0.07
O=C1C2C3C=CC(CC3)C2C(=O)N1c1ccc(Cl)cc1Cl (configuration not stated) | i | -8 | -29 | 29 | i | -0.25
COc1ccccc1NS(=O)(=O)c1cc2c3c(c1)CCN3C(=O)CC2 | i | . | 2 | -2 | i | -0.57
COCCn1c(-c2ccc(OC(F)(F)C(F)C(F)(F)F)cc2)nc2c1c(=O)[nH]c(=O)n2CC(C)C (configuration not stated) | i | -15 | 36 | -36 | 100* | .
COc1ccc(-c2ccc(NC(=O)c3ccco3)cc2)nn1 | i | . | 16 | -16 | i | 0.63
CCCN=C1N(CC)C[C@@H]2[C@@H]3C(=O)N(C)C(=O)[C@@H]3[C@](C)(C(=O)OC)N12 | . | . | 9 | -9 | . | .
CCN(CC)CC(O)Cn1c(C)c(-c2ccccc2)c2cc([N+](=O)[O-])ccc21 (configuration not stated) | i | 22 | 89* | -89 | i | -3.6
Cc1ccc2c(cnn2C(=O)CCCC(=O)NCc2ccc(F)cc2)c1 | i | -35 | -13 | 13 | i | -0.04
Cc1ccc(S(=O)(=O)N2[C@@H](c3ccc(Br)cc3)C(C(=O)O)=CC[C@H]2c2ccc(Cl)cc2)cc1 | . | . | -17 | 17 | . | .
CC(C)[C@@H](CO)N(C)S(=O)(=O)c1ccccc1Br | i | . | -4 | 4 | . | .
O=C(Nc1ccc(Cl)cc1N1CCOCC1)C1CCCO1 (configuration not stated) | i | -8 | -19 | 19 | i | -1.2
COc1ccccc1NC(=O)Nc1nc(CC(=O)Nc2ccc(OC)c(OC)c2)cs1 | i | . | 82* | -82 | i | 1.1
CCN(Cc1ccccc1)C(=O)CN1C(=O)COc2ccc(S(=O)(=O)NC3CCCC3)cc21 | i | -43 | -1 | 1 | i | -0.42
COc1ccc(OCCCCc2c(C)n[nH]c2C)cc1 | i | . | -14 | 14 | 25* | -0.28
Cc1cc(C)c(NC(=S)NC(CO)(CO)CO)c(C)c1 | i | -4 | -4 | 4 | i | 0.73
CCN(C(=O)CSc1nc2nc(C)cc(C)n2n1)C1CCS(=O)(=O)C1 (configuration not stated) | i | 4 | 0 | 0 | i | -1.8
Oc1ccc(Cl)cc1Cc1cc(Cl)ccc1O | i | 3 | 24 | -12 | 100* | -6*
O=C(NCCc1ccc(F)cc1)c1ccc(NS(=O)(=O)c2ccc3[nH]c(=O)[nH]c3c2)cc1 | i | . | 2 | -2 | i | -1.6
COc1ccc(C(=O)CSC2=C(C#N)C3(CCCCC3)C(C#N)=C(N)N2)cc1 | i | 2 | 72* | -72 | i | -0.43
CN(CC(=O)Nc1ccc(F)c(F)c1F)C(=O)Cc1ccc2c(c1)OCCO2 | i | -15 | -2 | 2 | i | -0.03
CCc1cc2c(COC(=O)c3cc(S(=O)(=O)N4CCOCC4)ccc3F)cc(=O)oc2cc1O | i | . | 78* | -78 | . | .
Cc1cccc(OCC(=O)N(Cc2nnc(-c3ccccc3Cl)o2)C2CC2)c1 | -29* | . | 21 | -21 | . | .
